Source: publication PMC4005387 (MedChemComm, 2014)

Legend:
KIX N627C mutant = KIX N627C mutant (Mus musculus, UniProt P45481, N627C); assay: LC-MS Tethering: labelling of KIX N627C by disulphide fragment; format: binding; settings: 5 mM BME, 250 μM fragment
[1] = biological target: KIX N627C / fluorescently-labeled MLL peptide (Mus musculus, UniProt P45481, N627C); settings: fragment covalently associated with KIX N627C; cited from earlier work
KIX H602C = KIX H602C (Mus musculus, UniProt P45481, H602C); assay: LC-MS analysis of labelling of KIX H602C by disulphide fragments; format: binding
In short: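 Tethering reactions of KIX H602C with ten hit disulphide fragments from the FP screen were run at increasing β-ME stringency to compare relative affinities. Mass spectrometry gave the percent of protein carrying each fragment through the disulphide.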

Sequence of KIX N627C / fluorescently-labeled MLL peptide (P45481 586-665 N627C limits assumed): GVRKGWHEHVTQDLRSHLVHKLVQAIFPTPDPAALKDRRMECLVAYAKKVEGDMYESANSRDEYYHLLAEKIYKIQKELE
Sequence of KIX H602C (P45481 586-665 H602C limits assumed): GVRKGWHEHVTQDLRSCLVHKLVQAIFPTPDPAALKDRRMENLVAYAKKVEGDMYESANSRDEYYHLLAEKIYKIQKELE
Sequence of KIX N627C mutant (P45481 586-665 N627C limits assumed): as the sequence (P45481 586-665 N627C limits assumed) above

For `CN(C)CCSSCCC(=O)N1CCC(O)(c2ccc(Cl)c(C(F)(F)F)c2)CC1` [1A10], the “percent of KIX N627C mutant labelled” value (KIX N627C mutant) is listed as 82% and the “inhibition of MLL binding” value [1] is listed as “effective inhibitors of MLL binding”.

For `COc1ccc2cc([C@H](C)C(=O)NCCSSCCN)ccc2c1` [1C11], the “inhibition of MLL binding” value [1] is given as “effective inhibitors of MLL binding”.

For `CC(=O)Nc1ccc(Cl)c(NC(=O)NCCSSCCN(C)C)c1` [3D4], the “percent labelling of KIX” value (KIX H602C; 5 mM β-ME, KIX H602C, MS) was ~ 70% and the “DR50 (concentration at which 50% of the KIX H602C mutant is bound by the fragment)” value (KIX H602C; LC-MS dose-response, result in words) was “lower with the fragment 3D4 than 6D11”.
